The list is not random: actives were taken first. Their share in the collection is about 3.5%.
RGS4 inh: RGS4 inhibitors, primary screen, cell-based, HEK293 M3R inducible RGS4, calcium flux; Fluo-4 calcium flux; stronger effect = higher value; triggered by carbachol at its EC20; B-score at 10 µM; hit rate 0.45% among 310,000;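 active = B-score, a plate-corrected calcium signal, over three deviations above library mean, with baseline fluorescence within five deviations of library mean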;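 note: RGS4 expression induced by doxycycline in cells with stable M3 receptor; B-score is computed from the integrated fluorescence ratio over baseline after carbachol; higher B-score means a larger calcium signal and so more RGS4 inhibition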
MrgX1 allo act: positive allosteric modulators of MrgX1, primary screen, HEK293 cells, Fluo-4 calcium flux. FDSS; stronger effect = higher value. AID 588675, 2011. B-score at 10 µM. Mas-related G-protein coupled receptor member X1 (Homo sapiens), Q96LB2. hit rate 0.63% among 310,000;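 active = plate-corrected calcium response at least 3 library SD above typical, normal starting fluorescence, not activating the receptor alone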;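 note: compound read alongside a low EC10 to EC30 dose of BAM8-22 agonist; peak minus trough fluorescence over baseline measured at the second addition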
Target sequence (Q96LB2 whole entry, looked up): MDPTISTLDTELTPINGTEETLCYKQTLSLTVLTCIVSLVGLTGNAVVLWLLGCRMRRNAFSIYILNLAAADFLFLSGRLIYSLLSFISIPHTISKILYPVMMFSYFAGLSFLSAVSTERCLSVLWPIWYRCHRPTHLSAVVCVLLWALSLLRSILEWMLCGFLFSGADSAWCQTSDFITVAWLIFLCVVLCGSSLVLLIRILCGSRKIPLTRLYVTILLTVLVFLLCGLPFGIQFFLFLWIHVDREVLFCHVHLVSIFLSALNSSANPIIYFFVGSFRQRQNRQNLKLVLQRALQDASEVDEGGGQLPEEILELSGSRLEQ
RGS4 act: RGS4 potentiators or activators, primary screen, cell-based, HEK293 M3R inducible RGS4, calcium flux. AID 463111, 2010. B-score at 10 µM. hit rate 0.92% among 310,000. carbachol calcium flux Fluo4; stronger effect = lower value;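 active = B-score of the integrated calcium signal more than 4 SD below the library mean, with starting fluorescence not abnormally high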;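 note: negative B-score means reduced calcium response which marks RGS4 activation or potentiation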
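Reagent: ECmax carbachol challenge; Test system: M3R-expressing HEK293 line, RGS4 induced by doxycycline; Schedule: overnight RGS4 induction, 30 min dye load 37 °C, 20 min compound RT; Detection: calcium dye Fluo4 fluorescence; Read-out: Agonist-evoked peak-minus-minimum fluorescence over baseline, integrated ratio, B score.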
MrgX1 ag: agonists of human MrgX1 receptor, primary screen, HEK293 cells, Fluo-4 calcium flux. Mas-related G-protein coupled receptor member X1 (Homo sapiens), Q96LB2. Fluo-4 calcium fluorescence, agonist mode; stronger effect = higher value. B-score at 10 µM. hit rate 0.44% among 310,000. AID 588627, 2011;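 active = calcium response B-score plate-corrected fluorescence ratio at least 3 library SD, with starting fluorescence B-score inside 5 SD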
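System: HEK293 cells stably expressing human MrgX1 receptor; Dosing: test compound in the initial addition of three; Schedule: overnight plating, then 30 min 37 °C plus 30 min room-temperature dye loading; Detection: kinetic calcium dye fluorescence, Fluo-4 NW; Controls: per-plate positive and negative controls for Z′ factor.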
MrgX1 antag: antagonists of human MrgX1 receptor, primary screen, HEK293 cells, Fluo-4 calcium flux; AID 588676, 2011; B-score at 10 µM; Mas-related G-protein coupled receptor member X1 (Homo sapiens), Q96LB2; BAM8-22 antagonism; stronger effect = lower value; hit rate 1.3% among 310,000;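 active = calcium-response B-score plate-corrected more than 3 library SD below zero, starting fluorescence within 5 deviations, no agonist response on first addition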;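 note: peak minus trough fluorescence over baseline after final BAM8-22 challenge near maximal dose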
* hit, by the source's call; i = inactive; x = no result given.

SMILES	RGS4 inh	MrgX1 allo act	RGS4 act	MrgX1 ag	MrgX1 antag
Cc1cc(OC(=O)c2ccccc2Cl)cc(=O)n1C	i	10*	i	i	i
Cc1ccc(CNC(=O)Cc2ccc(-c3ccccc3)cc2)cc1	i	i	i	i	i
CN(C)CCCNC(=O)C(=O)Nc1cc2c3c(c1)CCC(=O)N3CCC2	i	i	i	i	i
COC(=O)c1c(NC(=O)Cn2cnc([N+](=O)[O-])n2)sc2c1CCC(C)C2 (configuration not stated)	i	i	-7.61*	i	i
O=C(CCl)N(c1ccccc1)c1ccccc1	i	x	i	x	x
CN=c1scc(-c2cccs2)n1/N=C/c1ccccc1O	i	7.38*	i	i	i
CCOC(=O)c1c(NC(C)=O)sc2c(OC)c(Br)ccc12	i	i	i	i	i
Cc1cccc(N(C)C(=O)CCS(=O)(=O)c2cc3c(cc2Cl)NC(=O)CO3)c1	i	i	i	i	i
O=c1c2ccccc2nc(-c2ccc(Cl)c(Cl)c2)n1O	i	i	i	35*	i
Cc1ccccc1N1C(=O)C2ON(c3ccccc3)C(c3ccco3)C2C1=O (configuration not stated)	i	i	i	i	i
CC(NCC(=O)Nc1cc(S(=O)(=O)N2CCOCC2)ccc1Cl)c1ccc(Cl)cc1Cl (configuration not stated)	i	i	i	i	-7.33*
CN1CCN(C(=O)C2CCC(=O)N(CCc3cccc(F)c3)C2)CC1 (configuration not stated)	i	i	i	i	i
O=C(/C=C/c1c(F)cccc1Cl)NCc1ccco1	i	i	i	i	-4.54*
CCN1CCCC1CNC(=O)CCNC(=O)c1cc(OC)c(OC)c(OC)c1 (configuration not stated)	i	i	i	i	-6.5*
CCOC(=O)C1=C(C)N(CC(C)C)C(=O)/C1=C\c1ccc(OCC(=O)Nc2ccccc2)cc1	i	i	-7.1*	i	i
COc1ccc(C2C(C(=O)c3ccco3)=C(O)C(=O)N2c2nnc(C)s2)cc1 (configuration not stated)	i	i	i	i	i
COc1ccc(CCNC(=O)Cn2c(=O)n(CCCC(=O)NCc3ccco3)c(=O)c3sccc32)cc1OC	i	6.44*	i	i	i
O=C(CC(Sc1ccc(Br)cc1)C(=O)O)c1ccc(F)cc1 (configuration not stated)	6.28*	i	i	i	i
COc1cccc(OC)c1OCCCOc1c(OC)cccc1OC	i	i	i	i	i
Cc1cc(NC(=O)CSc2nnc(CNC(=O)c3ccc(F)cc3)o2)no1	i	i	i	i	i
COc1ccc(/C=N\NC(=O)c2cc3c(ccc4ccccc43)o2)cc1O	i	i	-7.2*	i	i
CCCCCCOC(=O)C1=C(C)NC(=O)NC1c1ccc2c(c1)OCO2 (configuration not stated)	i	i	i	i	i
O=C(COc1ccccc1)N1c2ccccc2Sc2ccccc21	i	i	i	i	i
CCOc1ccc(NCc2cccn2-c2nnc(N3CCC(C(=O)NCCCN4C(C)CCCC4C)CC3)s2)cc1 (configuration not stated)	i	i	-7.62*	i	i
C/C(=N\OCc1nc2ccccc2c(=O)n1/N=C/c1cc([N+](=O)[O-])ccc1O)c1ccccc1	i	7.34*	i	i	i
O=C(O)CC1S/C(=N\N=C2\C(=O)Nc3ccccc32)N(c2ccc(O)cc2)C1=O (configuration not stated)	i	i	i	i	i
CC1CN(S(=O)(=O)N2CCOCC2)CCN1S(=O)(=O)N1CCOCC1 (configuration not stated)	i	i	i	i	i
Cc1cc(OCc2cc(C(=O)N3CCC(Oc4cccnc4)CC3)no2)cc(C)c1Cl	i	i	-6.98*	i	i
CC1=C(CC(=O)O)c2cc(F)ccc2C1=Cc1ccc(S(C)(=O)=O)cc1	x	i	x	i	i
C=CC[n+]1c(-c2ccc(C)cc2)csc1Nc1c(C)n(C)n(-c2ccccc2)c1=O	i	i	-7.92*	i	i
